SMILES strings stand for the structures. Values after ≈ are worked out from the molar mass of the structure shown.

For series [1], the system named is Mycobacterium tuberculosis. The experiment in a line: Antimycobacterial activity against drug-sensitive Mycobacterium tuberculosis assessed as mycobacterial growth inhibition. In kind it is functional.
Series [2] can be described thus: Cytotoxicity against African green monkey Vero cells. In kind it is toxicity, cell-based. The conditions noted are these: chlorocebus sabaeus.
Series [3] relates to Mycobacterium tuberculosis. In words: Antimycobacterial activity against Mycobacterium tuberculosis H37Rv assessed as mycobacterial growth inhibition by microplate alamar blue assay. In kind it is functional. The essentials:
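M. tuberculosis H37Rv under normoxic conditions, microplate alamar blue assay (MABA) following Cho et al. Read-out is MIC.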
(The colour change of resazurin is a common sign of viable cells or microbes.)

In series [4] the test system is Mycobacterium tuberculosis. In words: Antimycobacterial activity against Mycobacterium tuberculosis H37Rv assessed as mycobacterial growth inhibition by low oxygen recovery assay. The format is functional. The essentials:
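M. tuberculosis H37Rv under hypoxic conditions, low-oxygen recovery assay (LORA) following Cho et al. Read-out is MIC.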

Series [5] relates to Mycolicibacterium smegmatis. The experiment in a line: Antimycobacterial activity against Mycobacterium smegmatis ATCC19420 assessed as mycobacterial growth inhibition. The format is functional.
Series [6] has as its system Mycolicibacterium peregrinum. In words: Antimycobacterial activity against Mycobacterium peregrinum ATCC700686 assessed as mycobacterial growth inhibition. In kind it is functional.
Series [7] relates to Mycolicibacterium smegmatis. The experiment in a line: Antimycobacterial activity against Mycobacterium smegmatis ATCC700084 assessed as mycobacterial growth inhibition. The format is functional.
The nature of series [8]: Cytotoxicity against human HeLa cells. The format is toxicity, cell-based.
The next series deals with Cardiac Purkinje fiber. In words: Effect on rabbit Purkinje fiber assessed as change in concentration of maximum upstroke velocity. In kind it is functional, Oryctolagus cuniculus.
The target of series [9] is Voltage-dependent L-type calcium channel subunit alpha-1C (Homo sapiens, UniProt Q13936). In words: Inhibition of human Cav1.2.
Series [10] concerns the target Voltage-gated inwardly rectifying potassium channel KCNH2 (Homo sapiens, UniProt Q12809). In words: Inhibition of human ERG. The format is toxicity.
Series [11] addresses Sodium channel protein type 5 subunit alpha (Homo sapiens, UniProt Q14524). In words: Inhibition of Nav1.5 (unknown origin).

Sodium channel protein type 5 subunit alpha, sequence (Q14524 whole entry): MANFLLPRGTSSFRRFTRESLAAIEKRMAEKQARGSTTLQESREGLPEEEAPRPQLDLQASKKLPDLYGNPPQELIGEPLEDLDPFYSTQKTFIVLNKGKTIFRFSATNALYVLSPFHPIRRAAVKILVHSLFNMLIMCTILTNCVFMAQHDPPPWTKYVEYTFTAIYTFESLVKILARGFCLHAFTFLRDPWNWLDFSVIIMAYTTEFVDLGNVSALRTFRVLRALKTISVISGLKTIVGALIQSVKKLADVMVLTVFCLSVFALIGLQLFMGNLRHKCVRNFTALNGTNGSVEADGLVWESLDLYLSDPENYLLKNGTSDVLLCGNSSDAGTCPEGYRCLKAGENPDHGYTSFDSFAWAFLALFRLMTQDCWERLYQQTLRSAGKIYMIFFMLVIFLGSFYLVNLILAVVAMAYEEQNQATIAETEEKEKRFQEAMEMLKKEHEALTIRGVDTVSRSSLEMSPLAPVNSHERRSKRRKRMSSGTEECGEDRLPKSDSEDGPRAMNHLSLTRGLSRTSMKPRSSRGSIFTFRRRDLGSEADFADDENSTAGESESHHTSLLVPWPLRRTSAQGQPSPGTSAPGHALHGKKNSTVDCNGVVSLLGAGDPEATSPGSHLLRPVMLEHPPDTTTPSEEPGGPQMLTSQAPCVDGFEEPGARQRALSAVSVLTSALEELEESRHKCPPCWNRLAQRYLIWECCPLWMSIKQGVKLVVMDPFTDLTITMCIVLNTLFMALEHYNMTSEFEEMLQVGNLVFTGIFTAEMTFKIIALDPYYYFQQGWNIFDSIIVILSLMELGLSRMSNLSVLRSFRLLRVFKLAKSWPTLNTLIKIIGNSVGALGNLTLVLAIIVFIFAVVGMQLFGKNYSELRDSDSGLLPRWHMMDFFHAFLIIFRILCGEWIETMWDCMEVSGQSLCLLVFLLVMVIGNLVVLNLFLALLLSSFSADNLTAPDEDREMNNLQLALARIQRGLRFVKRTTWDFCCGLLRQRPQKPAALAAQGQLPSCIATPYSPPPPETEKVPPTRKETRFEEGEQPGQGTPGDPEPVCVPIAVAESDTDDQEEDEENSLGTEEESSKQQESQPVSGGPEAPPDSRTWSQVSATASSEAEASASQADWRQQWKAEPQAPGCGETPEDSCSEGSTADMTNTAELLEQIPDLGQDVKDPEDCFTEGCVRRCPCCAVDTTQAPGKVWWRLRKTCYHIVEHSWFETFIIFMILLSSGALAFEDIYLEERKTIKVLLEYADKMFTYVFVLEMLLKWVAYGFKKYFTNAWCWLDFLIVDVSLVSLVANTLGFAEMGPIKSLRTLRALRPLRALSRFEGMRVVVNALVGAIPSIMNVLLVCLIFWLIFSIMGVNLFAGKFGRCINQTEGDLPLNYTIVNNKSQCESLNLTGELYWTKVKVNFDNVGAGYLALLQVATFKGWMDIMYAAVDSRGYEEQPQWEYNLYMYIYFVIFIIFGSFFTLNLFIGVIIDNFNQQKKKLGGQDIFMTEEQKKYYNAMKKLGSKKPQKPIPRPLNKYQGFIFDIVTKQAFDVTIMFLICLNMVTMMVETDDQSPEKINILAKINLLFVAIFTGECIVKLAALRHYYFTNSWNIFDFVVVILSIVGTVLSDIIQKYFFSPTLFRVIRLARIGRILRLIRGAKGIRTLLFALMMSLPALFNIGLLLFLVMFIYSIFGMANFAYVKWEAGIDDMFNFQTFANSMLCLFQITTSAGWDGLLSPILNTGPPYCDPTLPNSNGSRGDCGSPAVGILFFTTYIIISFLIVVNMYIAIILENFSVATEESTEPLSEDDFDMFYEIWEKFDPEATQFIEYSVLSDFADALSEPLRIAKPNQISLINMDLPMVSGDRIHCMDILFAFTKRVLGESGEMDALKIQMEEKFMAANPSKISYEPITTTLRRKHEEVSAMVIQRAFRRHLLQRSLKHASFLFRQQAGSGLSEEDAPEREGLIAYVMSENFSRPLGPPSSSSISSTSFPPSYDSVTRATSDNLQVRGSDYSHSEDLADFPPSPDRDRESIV
Voltage-dependent L-type calcium channel subunit alpha-1C, sequence (Q13936 whole entry): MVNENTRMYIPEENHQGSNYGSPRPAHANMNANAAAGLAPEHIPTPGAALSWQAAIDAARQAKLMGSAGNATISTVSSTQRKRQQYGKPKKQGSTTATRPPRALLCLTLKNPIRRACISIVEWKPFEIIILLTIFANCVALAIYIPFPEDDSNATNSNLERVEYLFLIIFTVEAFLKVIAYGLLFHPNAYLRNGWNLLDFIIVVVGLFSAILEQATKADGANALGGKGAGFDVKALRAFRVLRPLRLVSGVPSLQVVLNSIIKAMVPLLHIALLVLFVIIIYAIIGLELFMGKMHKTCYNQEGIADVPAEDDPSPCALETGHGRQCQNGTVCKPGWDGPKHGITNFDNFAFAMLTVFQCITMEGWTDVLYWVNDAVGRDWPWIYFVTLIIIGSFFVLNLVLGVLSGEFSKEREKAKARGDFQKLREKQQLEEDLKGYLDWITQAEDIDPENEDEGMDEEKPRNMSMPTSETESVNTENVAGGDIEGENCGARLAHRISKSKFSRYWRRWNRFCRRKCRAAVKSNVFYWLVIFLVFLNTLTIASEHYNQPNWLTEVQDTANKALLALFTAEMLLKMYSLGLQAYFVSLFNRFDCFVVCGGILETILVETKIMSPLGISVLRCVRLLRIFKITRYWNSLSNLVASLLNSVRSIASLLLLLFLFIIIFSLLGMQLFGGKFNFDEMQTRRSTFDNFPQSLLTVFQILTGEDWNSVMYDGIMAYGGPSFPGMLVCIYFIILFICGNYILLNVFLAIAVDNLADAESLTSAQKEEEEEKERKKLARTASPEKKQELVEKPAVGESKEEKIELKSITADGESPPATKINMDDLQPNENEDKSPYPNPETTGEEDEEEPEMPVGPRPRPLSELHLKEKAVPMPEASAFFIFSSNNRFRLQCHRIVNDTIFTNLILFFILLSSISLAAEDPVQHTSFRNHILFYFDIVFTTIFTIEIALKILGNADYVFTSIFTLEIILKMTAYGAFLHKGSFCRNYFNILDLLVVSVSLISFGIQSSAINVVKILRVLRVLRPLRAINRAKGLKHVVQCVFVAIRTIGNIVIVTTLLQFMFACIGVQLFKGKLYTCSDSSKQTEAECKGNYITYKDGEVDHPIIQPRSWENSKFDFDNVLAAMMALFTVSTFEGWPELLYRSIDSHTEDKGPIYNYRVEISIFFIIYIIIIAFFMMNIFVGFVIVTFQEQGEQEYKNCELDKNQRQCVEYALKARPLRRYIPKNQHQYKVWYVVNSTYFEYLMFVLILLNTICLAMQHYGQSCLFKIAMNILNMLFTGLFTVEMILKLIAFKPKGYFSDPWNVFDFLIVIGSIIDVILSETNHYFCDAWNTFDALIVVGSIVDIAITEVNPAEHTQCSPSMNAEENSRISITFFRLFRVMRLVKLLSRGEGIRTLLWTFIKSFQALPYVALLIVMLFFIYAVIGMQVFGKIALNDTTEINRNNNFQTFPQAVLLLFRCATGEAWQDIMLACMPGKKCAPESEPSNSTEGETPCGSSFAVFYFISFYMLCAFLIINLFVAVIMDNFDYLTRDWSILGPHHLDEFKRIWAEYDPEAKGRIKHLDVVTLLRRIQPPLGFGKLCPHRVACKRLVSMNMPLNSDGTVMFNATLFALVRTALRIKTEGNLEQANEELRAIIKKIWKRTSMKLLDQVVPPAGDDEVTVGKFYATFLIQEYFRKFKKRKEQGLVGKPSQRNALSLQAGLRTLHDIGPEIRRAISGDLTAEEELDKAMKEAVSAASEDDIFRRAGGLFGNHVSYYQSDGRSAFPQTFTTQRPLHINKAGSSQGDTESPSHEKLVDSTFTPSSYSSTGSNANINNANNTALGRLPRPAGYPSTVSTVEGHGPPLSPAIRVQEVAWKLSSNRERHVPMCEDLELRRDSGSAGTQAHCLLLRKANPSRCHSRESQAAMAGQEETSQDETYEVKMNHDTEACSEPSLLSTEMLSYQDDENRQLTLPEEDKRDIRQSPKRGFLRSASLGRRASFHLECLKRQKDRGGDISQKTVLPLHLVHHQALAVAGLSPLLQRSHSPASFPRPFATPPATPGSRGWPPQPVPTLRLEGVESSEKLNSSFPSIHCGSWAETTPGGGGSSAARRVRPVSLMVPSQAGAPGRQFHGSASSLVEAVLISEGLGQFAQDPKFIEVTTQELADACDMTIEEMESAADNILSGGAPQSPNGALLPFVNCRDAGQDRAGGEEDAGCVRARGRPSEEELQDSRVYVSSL

Take `NC[C@H]1O[C@H](O[C@H]2[C@H](O)[C@@H](O[C@H]3O[C@H](CO)[C@@H](O)[C@H](N)[C@H]3O)[C@H](N)C[C@@H]2N)[C@H](O)[C@@H](O)[C@@H]1O` [KANAMYCIN]: in [1], the MIC50 was 1.22 µg/mL (≈ 2.52 µM) and the MIC90 came out at 1.91 µg/mL (≈ 3.94 µM).
On to `COc1nc(-c2cccc(Cl)c2)ccc1[C@@H](c1ccccc1)[C@@](O)(CCN(C)C)c1cccc2ccccc12`, for which the CC50 in series [2] was above 50 µg/mL. The MIC was 2.73 µg/mL (≈ 5.08 µM) in series [3] and 1.36 µg/mL (≈ 2.53 µM) in series [4].
`COc1nc(-c2ccccc2)ccc1[C@@H](c1ccccc1)[C@@](O)(CCN(C)C)c1cccc2ccccc12`: the results for the MIC in series [5], in series [6] and in series [7] were 1 µg/mL (≈ 1.99 µM), 0.5 µg/mL (≈ 0.995 µM) and 1 µg/mL (≈ 1.99 µM), respectively.
Regarding `COc1ccc(-c2ccc([C@@H](c3ccccc3)[C@@](O)(CCN(C)C)c3cccc4ccccc34)c(OC)n2)cc1`, the CC50 in series [2] was above 50 µg/mL; in series [8], above 64 µg/mL. For the same compound, the MIC in series [3] amounted to 0.33 µg/mL (≈ 0.62 µM); in series [4], 0.19 µg/mL (≈ 0.357 µM).
On to `COc1nc(-c2ccc(Cl)c(F)c2)ccc1[C@@H](c1ccccc1)[C@@](O)(CCN(C)C)c1cccc2ccccc12`, for which the CC50 was above 50 µg/mL in series [2] and above 64 µg/mL in [8]. For the same compound, the minimal inhibitory concentration (MIC) in series [3] is 0.19 µg/mL (≈ 0.342 µM); in series [4], 0.52 µg/mL (≈ 0.937 µM).
Consider `COc1nc(-c2cccc(F)c2)ccc1[C@@H](c1ccccc1)[C@@](O)(CCN(C)C)c1cccc2ccccc12`, for which the CC50 was above 50 µg/mL in series [2] and 62.8 µg/mL (≈ 121 µM) in series [8]. The MIC in series [3] stood at 0.48 µg/mL (≈ 0.922 µM); in series [4], 1.18 µg/mL (≈ 2.27 µM).
For `COc1ncc(-c2ccccc2)cc1[C@@H](c1ccccc1)[C@@](O)(CCN(C)C)c1cccc(F)c1F`, the CC50 in series [2] was above 50 µg/mL; in series [8] it was 28.1 µg/mL (≈ 57.5 µM). The MIC in series [3] was 0.6 µg/mL (≈ 1.23 µM); in [4], 0.5 µg/mL (≈ 1.02 µM).
Take `COc1ncc(-c2ccccc2)cc1[C@@H](c1ccccc1)[C@@](O)(CCN(C)C)c1ccccc1`: the CC50 was above 50 µg/mL in series [2] and 11.9 µg/mL (≈ 26.3 µM) in [8]. For the same compound, the MIC in series [3] was found to be 1.5 µg/mL (≈ 3.31 µM); in series [4] it was 1.2 µg/mL (≈ 2.65 µM).
As for `CO[C@H]1/C=C/O[C@@]2(C)Oc3c(C)c(O)c4c(O)c(c(/C=N/N5CCN(C)CC5)c(O)c4c3C2=O)NC(=O)/C(C)=C\C=C\[C@H](C)[C@H](O)[C@@H](C)[C@@H](O)[C@@H](C)[C@H](OC(C)=O)[C@@H]1C` [RIFAMPIN], in series [1], the MIC50 was 0.035 µg/mL (≈ 0.0425 µM) and the MIC90 stood at 0.057 µg/mL (≈ 0.0693 µM).
With `COc1nc(-c2ccsc2)ccc1[C@@H](c1ccccc1)[C@@](O)(CCN(C)C)c1cccc2ccccc12`, the values for the cytotoxic concentration (CC50) in [2] and in series [8] were 24.4 µg/mL (≈ 48 µM) and above 64 µg/mL, respectively.
`COc1nc(-c2ccc(OC(F)(F)F)cc2)ccc1[C@@H](c1ccccc1)[C@@](O)(CCN(C)C)c1cccc2ccccc12`: the CC50 in [2] was above 50 µg/mL; in series [8] it was above 64 µg/mL. The MIC in series [3] came out at 0.03 µg/mL (≈ 0.0511 µM); in series [4], 0.61 µg/mL (≈ 1.04 µM).
As for `COc1nc(C2CCOCC2)ccc1[C@@H](c1ccccc1)[C@@](O)(CCN(C)C)c1cccc2ccccc12`, the figures for the CC50 in [2] and in [8] were above 50 µg/mL and 22.5 µg/mL (≈ 44.1 µM), respectively. Further, the results for the MIC in series [3] and in series [4] were 1.3 µg/mL (≈ 2.55 µM) and 2.7 µg/mL (≈ 5.29 µM), respectively.
In the case of `COc1nc(-c2ccc(F)cc2)ccc1[C@@H](c1ccccc1)[C@@](O)(CCN(C)C)c1cccc2ccccc12`, the CC50 was above 50 µg/mL in series [2] and above 64 µg/mL in series [8]. The results for the MIC in series [3] and in [4] were 0.34 µg/mL (≈ 0.653 µM) and 0.71 µg/mL (≈ 1.36 µM), respectively.
For the compound `COc1ncc(-c2ccccc2)cc1[C@@H](c1ccccc1)[C@@](O)(CCN(C)C)c1cc(F)cc(F)c1`, the CC50 in series [2] was above 50 µg/mL; in [8], 28.8 µg/mL (≈ 58.9 µM). In addition, the MIC in series [3] turned out to be 0.7 µg/mL (≈ 1.43 µM); in series [4], 0.4 µg/mL (≈ 0.819 µM).
In the case of `COc1nc(C2CCCCC2)ccc1[C@@H](c1ccccc1)[C@@](O)(CCN(C)C)c1cccc2ccccc12`, the results for the CC50 in [2] and in [8] were 32.3 µg/mL (≈ 63.5 µM) and 57.7 µg/mL (≈ 113 µM), respectively. Besides, the MIC in series [4] was 1.8 µg/mL (≈ 3.54 µM).
Take `COc1nc(-c2ccc(C(F)(F)F)cc2)ccc1[C@@H](c1ccccc1)[C@@](O)(CCN(C)C)c1cccc2ccccc12`: the CC50 was above 50 µg/mL in [2] and above 64 µg/mL in series [8]. In addition, the results for the MIC in series [3] and in [4] were 0.96 µg/mL (≈ 1.68 µM) and 0.63 µg/mL (≈ 1.1 µM), respectively.
In turn, `COc1ncc(-c2ccccc2)cc1[C@@H](c1ccccc1)[C@@](O)(CCN(C)C)c1cc(F)ccc1F` gave a CC50 in series [2] above 50 µg/mL. Besides, the MIC in series [3] and in series [4] was 0.7 µg/mL (≈ 1.43 µM) in each case.
`COc1nc(-c2ccncc2)ccc1[C@@H](c1ccccc1)[C@@](O)(CCN(C)C)c1cccc2ccccc12`: the half-maximal cytotoxic concentration (CC50) in [2] was above 50 µg/mL; in [8], 9.6 µg/mL (≈ 19.1 µM). Moreover, the MIC in series [3] was determined as 0.7 µg/mL (≈ 1.39 µM).
For `COc1nc(-c2ccccc2F)ccc1[C@@H](c1ccccc1)[C@@](O)(CCN(C)C)c1cccc2ccccc12`, the CC50 in series [2] was above 50 µg/mL. Also, the results for the MIC in [3] and in series [4] were 1.41 µg/mL (≈ 2.71 µM) and 0.57 µg/mL (≈ 1.09 µM), respectively.
As to `COc1nc(-c2ccccc2Cl)ccc1[C@@H](c1ccccc1)[C@@](O)(CCN(C)C)c1cccc2ccccc12`, the CC50 in series [2] was above 50 µg/mL; in [8], above 64 µg/mL. For the same compound, the MIC in series [3] was 1.17 µg/mL (≈ 2.18 µM); in series [4], 3.03 µg/mL (≈ 5.64 µM).
For `NNC(=O)c1ccncc1` [ISONIAZID], in series [1], the MIC50 was found to be 0.024 µg/mL (≈ 0.175 µM) and the MIC90 came to 0.032 µg/mL (≈ 0.233 µM).
As to `COc1nc(C(C)(C)C)ccc1[C@@H](c1ccccc1)[C@@](O)(CCN(C)C)c1cccc2ccccc12`, the CC50 in series [2] is 27.6 µg/mL (≈ 57.2 µM); in [8], above 64 µg/mL. Besides, the MIC was 1.3 µg/mL (≈ 2.69 µM) in series [3] and 2.7 µg/mL (≈ 5.59 µM) in series [4].
With `CNCC[C@@](O)(c1cccc2ccccc12)[C@H](c1ccccc1)c1ccc(-c2ccc(Cl)cc2)nc1OC`, in the series on Cardiac Purkinje fiber, the Activity was above 3 µM. For the same compound, the results for the half-maximal inhibitory concentration (IC50) in series [9], in series [10] and in series [11] were above 3000 nM, 1890 nM and above 10000 nM, respectively.
On the same counts, the results for `CNCC[C@@](O)(c1cccc2ccccc12)[C@H](c1ccccc1)c1cc2cc(Br)ccc2nc1OC` are 0.3 µM, 750 nM, 1730 nM and above 10000 nM.
With `COc1nc(-c2cnsc2)ccc1[C@@H](c1ccccc1)[C@@](O)(CCN(C)C)c1cccc2ccccc12`, the CC50 in [2] was 26.3 µg/mL (≈ 51.6 µM); in series [8] it was 28.8 µg/mL (≈ 56.5 µM). Further, the MIC in series [3] worked out at 1.9 µg/mL (≈ 3.73 µM); in series [4], 3.9 µg/mL (≈ 7.65 µM).
On to `COc1ncc(-c2ccccc2)cc1[C@@H](c1ccccc1)[C@@](O)(CCN(C)C)c1cccc2ccccc12`, for which the MIC in [5] amounted to 0.0312 µg/mL (≈ 0.0622 µM); in [3], 1.1 µg/mL (≈ 2.19 µM); in [4], 0.7 µg/mL (≈ 1.39 µM); in [6] it was 0.0625 µg/mL (≈ 0.124 µM); in [7], 0.0625 µg/mL (≈ 0.124 µM). Further, the CC50 in series [2] is above 50 µg/mL; in series [8] it was 30.4 µg/mL (≈ 60.5 µM).
Turning to `COc1nc(-c2ccc(Br)cc2)ccc1[C@@H](c1ccccc1)[C@@](O)(CCN(C)C)c1cccc2ccccc12`, the CC50 in [2] was above 50 µg/mL; in series [8] it was above 64 µg/mL. The MIC in series [3] and in series [4] was 0.22 µg/mL (≈ 0.378 µM) in each case.
Regarding `COc1nc(-c2ccc(C#N)cc2)ccc1[C@@H](c1ccccc1)[C@@](O)(CCN(C)C)c1cccc2ccccc12`, the CC50 was above 50 µg/mL in series [2] and above 64 µg/mL in series [8]. In addition, the MIC was found to be 0.44 µg/mL (≈ 0.834 µM) in [3] and 0.77 µg/mL (≈ 1.46 µM) in series [4].

For orientation: MIC50 means an inhibitory concentration at the 50% level, which refers to growth in some studies and to a panel of isolates in others. The MIC90 is an inhibitory concentration at the 90% level, which refers to growth in some studies and to a panel of isolates in others. As a reminder, the CC50 is the concentration that lowers cell viability or growth by half. For orientation: MIC means the smallest concentration in the dilution series that meets the test's criterion for growth inhibition. Broadly, the IC50 is the concentration needed to halve the response being measured.

The record behind these values is ChEMBL document CHEMBL5113423, “Discovery and preclinical profile of sudapyridine (WX-081), a novel anti-tuberculosis agent” (Bioorg Med Chem Lett, 2022).
